Assay results from ChEMBL document CHEMBL1137383, “New efficient substrates for semicarbazide-sensitive amine oxidase/VAP-1 enzyme: analysis by SARs and computational docking” (J Med Chem, 2006).
Activity calls are given as the source filed them. The calls are words filed in the database; no cut-off is given here.

Key:
[1] = molecular target: T1, Amine oxidase [copper-containing] 3 (Homo sapiens) (UniProt Q16853); experiment: Activity of human SSAO measured as hydrogen peroxide production at 1 mM relative to benzylamine oxidation; type: functional
T1 sequence (whole entry): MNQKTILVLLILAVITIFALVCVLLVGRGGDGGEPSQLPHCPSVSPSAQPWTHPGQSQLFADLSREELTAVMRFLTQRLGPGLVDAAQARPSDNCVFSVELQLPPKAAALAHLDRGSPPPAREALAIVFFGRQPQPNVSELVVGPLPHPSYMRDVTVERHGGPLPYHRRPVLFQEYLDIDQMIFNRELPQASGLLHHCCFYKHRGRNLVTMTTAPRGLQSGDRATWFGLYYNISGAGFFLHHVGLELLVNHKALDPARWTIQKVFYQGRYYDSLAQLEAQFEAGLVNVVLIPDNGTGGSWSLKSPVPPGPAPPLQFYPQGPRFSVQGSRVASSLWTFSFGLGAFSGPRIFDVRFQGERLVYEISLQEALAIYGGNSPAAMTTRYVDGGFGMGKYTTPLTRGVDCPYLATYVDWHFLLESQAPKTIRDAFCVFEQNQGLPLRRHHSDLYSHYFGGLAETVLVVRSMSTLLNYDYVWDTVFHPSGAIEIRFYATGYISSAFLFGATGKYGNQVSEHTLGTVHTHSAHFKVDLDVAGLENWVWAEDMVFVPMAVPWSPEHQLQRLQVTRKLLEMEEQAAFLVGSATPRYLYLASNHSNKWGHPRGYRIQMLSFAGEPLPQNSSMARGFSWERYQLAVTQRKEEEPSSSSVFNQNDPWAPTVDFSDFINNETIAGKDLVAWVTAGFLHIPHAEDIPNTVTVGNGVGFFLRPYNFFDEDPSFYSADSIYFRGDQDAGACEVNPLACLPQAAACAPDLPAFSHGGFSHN
Outline: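 Human recombinant VAP-1 (0.1 µg protein/assay) in 0.2 mol/L phosphate buffer pH 7.4, 50 min at 37 °C; amine at 1 mM added with HRP/Amplex Red mix. H2O2 fluorescence (ex 545/em 590) read every 5 min, quantified against H2O2 standard curve; semicarbazide-preincubated (250 µM, 20 min) background subtracted. Mean percentage relative to benzylamine-derived H2O2.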

[2] = molecular target: T2, Amine oxidase [copper-containing] 3 (Mus musculus) (UniProt O70423); experiment: Activity of mouse SSAO measured as hydrogen peroxide production at 100 uM relative to benzylamine oxidation; type: functional
T2 sequence (whole entry): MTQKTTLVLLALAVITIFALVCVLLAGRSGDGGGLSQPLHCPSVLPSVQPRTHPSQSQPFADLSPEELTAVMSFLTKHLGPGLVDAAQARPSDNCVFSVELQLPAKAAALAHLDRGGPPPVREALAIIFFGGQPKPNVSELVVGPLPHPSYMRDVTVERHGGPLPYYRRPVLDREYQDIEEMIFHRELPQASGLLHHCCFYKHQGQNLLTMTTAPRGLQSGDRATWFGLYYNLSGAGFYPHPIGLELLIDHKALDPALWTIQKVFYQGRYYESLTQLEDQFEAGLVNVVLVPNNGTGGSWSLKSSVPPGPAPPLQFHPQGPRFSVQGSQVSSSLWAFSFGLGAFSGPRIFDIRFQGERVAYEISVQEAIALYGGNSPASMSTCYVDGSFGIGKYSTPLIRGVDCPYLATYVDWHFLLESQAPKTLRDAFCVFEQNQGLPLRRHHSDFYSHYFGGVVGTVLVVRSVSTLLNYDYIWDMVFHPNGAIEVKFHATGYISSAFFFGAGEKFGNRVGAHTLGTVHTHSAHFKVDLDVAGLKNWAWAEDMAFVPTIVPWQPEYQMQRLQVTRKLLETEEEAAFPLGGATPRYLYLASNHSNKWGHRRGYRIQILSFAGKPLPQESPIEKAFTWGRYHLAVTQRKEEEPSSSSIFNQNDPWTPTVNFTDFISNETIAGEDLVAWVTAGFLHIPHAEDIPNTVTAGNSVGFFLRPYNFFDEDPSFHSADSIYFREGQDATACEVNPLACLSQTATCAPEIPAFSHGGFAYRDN
Outline: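 Mouse adipose tissue membranes (Swiss mice, 1 µg protein/assay) in 0.2 mol/L phosphate buffer pH 7.4, 50 min at 37 °C; amine at 100 µM added with HRP/Amplex Red. H2O2 fluorescence (ex 545/em 590) vs H2O2 standard curve, minus 250 µM semicarbazide (20 min preincubation) background. Mean percentage relative to benzylamine-derived H2O2.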

[3] = test system: Adipocyte; experiment: Stimulation of glucose transport in mouse adipocytes at 0.1 mM in presence of sodium orthovanadate; type: functional, cell-based
Outline: (§1)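 Adipocytes from internal fat pads of male Swiss mice (30-35 g), collagenase-isolated, incubated 45 min at 37 °C with amine ± 1 mM sodium orthovanadate (± 1 mM semicarbazide); then 2-deoxy-D-[3H]glucose (0.1 mM final) uptake over 10 min. Two experiments in triplicate, mean ± SEM.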

[4] = test system: Adipocyte; experiment: Stimulation of glucose transport in mouse adipocytes at 1 mM in presence of sodium orthovanadate; type: functional, cell-based; outline: as §1

Row | SMILES | Activity [1] | Activity [2] | Activity [3] | Activity [4]
1 | NCc1cccc(CNC(=O)c2ccc(O)cc2)c1 | 5% | 26% |  | 
2 | CC(C)(C)c1ccc(CN)cc1 | 0% | 1% |  | 
3 | COc1ccc(CCN)cc1OC | 0% | 3.8% |  | 
4 | NCCc1ccccc1 | 21% | 19% |  | 
5 | Cc1ccc(CN)cc1 | 0% | 0% |  | 
6 | NCCc1ccc(F)cc1 | 35% | 18% |  | 
7 | CC(=O)NCc1cccc(CN)c1 | 3% | 16% |  | 
8 | COc1cc(F)cc(CN)c1 | 2.53% | 4.86% |  | 
9 | CCCCc1ccc(CN)cc1 | 5% | 24% |  | 
10 | COc1ccc(CN)c2ccccc12 | 0.7% | 0% |  | 
11 | COc1cccc2[nH]cc(CCN)c12 | 0% | 5.54% |  | 
12 | NCc1ccc(OC(F)(F)F)cc1 | 0% | 66.2% |  | 
13 | NCc1cccc(CNC(=O)c2ccccc2)c1 | 17% | 58% |  | 
14 | CCc1ccc(CN)cc1 | 14% | 26% |  | 
15 | NCc1ccc(CN)cc1 | 0% | 0% |  | 
16 | NCc1cccc([N+](=O)[O-])c1O | 0.11% | 5.47% |  | 
17 | NCc1cccc(CN)c1 | 0% | 0% |  | 
18 | C=CCOC(=O)NCc1cccc(CN)c1 | 21% | 49% |  | 
19 | Cc1ccc(S(=O)(=O)NCc2cccc(CN)c2)cc1 | 12% | 14% |  | 
20 | COc1ccc(CN)cc1 | 0% | 4.56% |  | 
21 | CCC(=O)NCc1cccc(CN)c1 | 4% | 27% |  | 
22 | CC(C)c1ccc(CN)cc1 | 0% | 0% |  | 
23 | CC(N)c1cccc2ccccc12 (centres undefined) | 11% | 0% |  | 

Row | SMILES | Activity [1] | Activity [2] | Activity [3] | Activity [4]
24 | NCc1ccc(F)cc1 | 134% | 127% |  | 
25 | NCc1ccc(O)c(Br)c1 | 0% | 0% |  | 
26 | NCc1ccc(OC(F)(F)F)cc1OC(F)(F)F | 0% | 0% |  | 
27 | Cc1ccc(CN)cc1F | 88% | 133% |  | 
28 | NCc1ccc(C(F)(F)F)cc1 | 4% | 35% |  | 
29 | NCc1ccccc1 | 100% | 100% | Active | Active
30 | NCCOc1ccccc1 | 17.9% | 14.6% |  | 
31 | NCc1ccccc1F | 1.3% | 44% |  | 
32 | NCCCc1ccccc1 | 44% | 40% |  | 
33 | CC(=O)N[C@H](C(=O)NCc1cccc(CN)c1)c1ccccc1 | 2% | 13% |  | 
34 | NCCc1ccc(O)c(O)c1 | 0% | 0% |  | 
35 | NCc1cccc(CNC(=O)c2ccc(O)cc2O)c1 | 0% | 0% |  | 
36 | NCc1cccc(CNC(=O)CI)c1 | 38% | 61% |  | 
37 | COc1cc(CN)cc(OC)c1 | 0% | 0.75% |  | 
38 | NCc1ccc(C(=O)NCc2cccc(CN)c2)cc1 | 17% | 12% |  | 
39 | NCc1ccc(C(=O)O)cc1 | 0% | 4.06% |  | 
40 | NCCCCc1ccccc1 | 166% | 71% | Active | Active
41 | NCc1cccc(CNC(=O)c2ccc(Br)cc2)c1 | 16% | 46% |  | 
42 | NCc1c(O)ccc2ccccc12 | 0% | 0% |  | 
43 | NCc1ccc(-c2ccccc2)cc1 | 0% | 3.77% |  | 
44 | COc1ccc(O)c(CN)c1 | 0% | 0% |  | 
45 | NCc1ccc(OCc2ccccc2)cc1 | 0% | 0% |  | 
